Shown are actives, neighbours in structure and some others; about 1.8% of the full set was active somewhere.
Mot1-301 SUMO = blocks SUMOylation pathway, rescuing yeast Mot1-301 growth | 1% of 320,000 active | AID 2716 | S. cerevisiae Mot1-301 growth rescue, ATP luminescence, 38.5C; percent above DMSO median, 100 means doubled | growth rescue, % at 18.8 µM;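 active means every valid replicate shows activation above 250% relative to neutral control wells; inactive means the rest, any valid replicate at or below 250%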
Efflux pump inh = inhibitors of Candida antifungal efflux pumps expressed in yeast. S. cerevisiae Candida pump triplex, Nile Red efflux. inhibition, % at 10 µM. 0.44% of 330,000 active. AID 485275;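 active means plate passing quality check with inhibition over a set limit, or well fluorescence over plate mean plus 4 SD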;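 further: Nile Red retained in pooled yeast measured as flow cytometry median fluorescence; higher means more Nile Red kept so more efflux inhibition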
Cneo AK release = Cryptococcus neoformans lysis via adenylate kinase release. C. neoformans lysis, adenylate kinase release luminescence, 4 h; normalised: neutral wells 0, clomiphene wells 100. lysis activity, % at 15 µM. 0.2% of 360,000 active. AID 651654;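 active means mean lysis activity across replicates of at least 80%, whatever share of replicates individually reach that level; inactive means mean lysis activity below 80%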
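Assay system: log-phase C. neoformans yeast / Quantity: yeast cell density of 5 × 10^6 cells/mL / Medium: fresh YPD growth medium / Compound: single dose / Timing: static 4 h at 37 °C with compound, 1 h detection / Measured by: adenylate kinase release luminescence / Read-out: lysis from increased AK signal / Benchmarks: Clomiphene as positive lysis control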
Statin myotox sup = protects C2C12 myotubes from simvastatin toxicity | ATP luminescence, 48 h; scaled: DMSO 0, geranylgeraniol control 100 | rescue of ATP level, % at 7.49 µM | 0.78% of 330,000 active;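 active means mean ATP rescue above about 67%, or every replicate alone reaching that limit, limit read from the data, passing the limit was not always enough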;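 further: myotubes were challenged with 10 µM simvastatin during compound exposure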
Large screens that a line does not name were inactive; ! = not active in a repeat.

O=C(C=Cc1ccc2c(c1)OCO2)c1ccccc1	none (no result: Mot1-301 SUMO, Efflux pump inh)
COc1cccc(C(=O)Nc2ccc(NC(=O)C3CCCCC3)nc2)c1	none (no result: Mot1-301 SUMO, Efflux pump inh)
O=C(C[C@H]1C[C@H]2c3cc(NS(=O)(=O)c4ccc(F)cc4)ccc3O[C@H]2[C@@H](CO)O1)NCc1ccccc1F	none (no result: Mot1-301 SUMO, Efflux pump inh)
COC(=O)C[C@@H]1CC[C@@H](NS(=O)(=O)c2ccccc2F)[C@@H](CO)O1	none (no result: Mot1-301 SUMO, Efflux pump inh, Cneo AK release)
COc1cc(S(=O)(=O)N2CCN(c3ccccc3F)CC2)ccc1Cl	Statin myotox sup 78
COc1ccccc1NC1=NCC(=O)N1Cc1ccccc1	Statin myotox sup 88
CS(=O)(=O)Nc1ccc(C(=O)N2CCCCC2)cc1	none
CN1CCN(c2oc(COc3ccc(-c4ccccc4)cc3)nc2C#N)CC1	Mot1-301 SUMO 562.5
COc1ccccc1NC(=O)Nc1ccc2c(c1)C(=O)N(C)C[C@@H](OC)[C@@H](C)CN(C)[C@H](C)CO2	none (no result: Mot1-301 SUMO, Efflux pump inh)
O=S(=O)(NC[C@@H]1[C@@H](c2ccccc2)[C@H](CO)N1CC1CC1)c1ccccc1	Cneo AK release 107 (no result: Mot1-301 SUMO, Efflux pump inh)
Cc1ccc(CSc2ncnc3onc(C)c23)cc1	none (no result: Cneo AK release, Statin myotox sup)
Cc1ccc(CNC(=O)CCNS(=O)(=O)c2ccc3c(c2)c(=O)n(C)c(=O)n3C)cc1	none
COc1ccc(S(=O)(=O)Nc2ccc3c(c2)OCCO3)cc1Cl	Statin myotox sup 114 (no result: Cneo AK release)
COc1ccc(S(=O)(=O)N(CC(=O)N2CCCCCC2)c2ccccc2OC)cc1	Statin myotox sup 99
CSc1cc(-c2ccc(Cl)cc2)c(C(=O)NC(C)C)s1	Statin myotox sup 130
CCc1c(C2(O)CCCCC2)[nH]c2cc(C(F)(F)F)ccc12	Mot1-301 SUMO 325.0
O=C(Nc1cccc(N2C(=O)C=CC2=O)c1)c1cccs1	none
C/C=C/c1ccc([C@@H]2[C@@H](CO)N3CCCCN(C(=O)Nc4ccc(OC)cc4)C[C@H]23)cc1	Cneo AK release 102 (no result: Mot1-301 SUMO, Efflux pump inh, Statin myotox sup)
CC(C)CCN(C)C1CCN(S(=O)(=O)c2ccc(F)cc2)CC1	none
Cc1c(NC(=O)c2cccc(NC(=O)Cc3ccccc3F)c2)c(=O)n(-c2ccccc2)n1C	none
COCCNC(=O)Nc1ccc2nc(-c3cccs3)c(-c3cccs3)nc2c1	Statin myotox sup 125
Cc1nn(C)c(Oc2ccc(Cl)cc2)c1C(=O)Nc1ccc(F)cc1F	Mot1-301 SUMO 312
CN(C)C1=NC[C@H](Cc2ccccc2)N1CCC1CCCC1	none
CC(C)COc1cc(=O)[nH]c(SCC(C)C)n1	Statin myotox sup 148
CCCCC(=O)NNC(=S)NC(=O)CCC	Statin myotox sup 112.1
C[C@@H]1CN([C@H](C)CO)C(=O)c2cc(NC(=O)Nc3ccccc3)ccc2O[C@@H](C)CCCCO[C@@H]1CN(C)Cc1ccc(Cl)c(Cl)c1	Statin myotox sup 117 (no result: Mot1-301 SUMO, Efflux pump inh)
CCn1c(=O)c(C(=O)Nc2ccsc2C(=O)OC)c(O)c2ccccc21	Mot1-301 SUMO 783 (no result: Cneo AK release, Statin myotox sup)
COc1ccccc1NS(=O)(=O)c1cccc(NC(=O)c2ccc3ccccc3n2)c1	Statin myotox sup 110
Cc1ccc(-n2c(C)nnc2SC(C)C(=O)N2CCCC2)cc1 (stereo not given)	Mot1-301 SUMO 285
COCCNC(=O)CN(C(=O)CCC(=O)Nc1nccs1)c1ccccc1OC	Statin myotox sup 109
COCCNC(=O)C(c1ccc(C)cc1)N(CCOC)C(=O)CCC(=O)Nc1nccs1 (stereo not given)	none
COCCNC(=O)C[C@@H]1CC[C@H]2[C@@H](COC[C@@H](O)CN2S(=O)(=O)c2ccccc2F)O1	none (no result: Mot1-301 SUMO, Efflux pump inh)
COCC#Cc1ccc([C@H]2[C@H]3CN(S(=O)(=O)c4ccccc4F)CCCCN3[C@H]2CO)cc1	none (no result: Mot1-301 SUMO, Efflux pump inh)
Cc1cc(C)c(C#N)c(SCC(=O)N2CCN(Cc3ccccc3)CC2)n1	Statin myotox sup 140.4
N#C/C(=C\c1ccc(O)c([N+](=O)[O-])c1)c1nc2ccccc2s1	none (no result: Mot1-301 SUMO, Efflux pump inh)
C[C@H](CO)N1C[C@H](C)[C@@H](CN(C)Cc2ccc(-c3ccccc3)cc2)Oc2ccc(NC(=O)c3ccncc3)cc2CC1=O	Statin myotox sup 123.6 (no result: Mot1-301 SUMO, Efflux pump inh)
CCO[C@@H]1OC(C(=O)Nc2ccccc2)=C[C@H](c2coc3ccccc3c2=O)[C@H]1CCCO	Cneo AK release 102!
COCc1cc(C)nc(N2CCN(Cc3ccccc3)CC2)c1C#N	Statin myotox sup 105.7
CCOC(=O)C(=NCCCN1CCOCC1)NNc1cccc(C(F)(F)F)c1	Mot1-301 SUMO 324
COc1ccc(CCN2C(=O)CC(NNC(=O)c3ccc(F)cc3)C2=O)cc1OC (stereo not given)	none (no result: Statin myotox sup)
CCCN1C[C@@H](C)[C@H](OC)CN(C)C(=O)c2ccc(NC(=O)c3cccc(F)c3)cc2OC[C@@H]1C	Cneo AK release 115 (no result: Mot1-301 SUMO, Efflux pump inh)
CC(=O)Nc1ccccc1OCC(=O)NC(C)c1ccc(F)cc1 (stereo not given)	none (no result: Cneo AK release, Statin myotox sup)
Cc1ccccc1N1C(=O)c2ccccc2C1Nc1cccnc1 (stereo not given)	none
O=C(OC1CCOC1=O)c1ccc(S(=O)(=O)N2CCCCCC2)cc1 (stereo not given)	none
CC=Cc1ccc2n(c1=O)C[C@H]1[C@H](CO)[C@@H](C(=O)N(C)C)[C@@H]2N1CC1CCOCC1 (mixture of isomers)	none (no result: Mot1-301 SUMO, Efflux pump inh)
CN1N=C2c3ccccc3CCC2C1c1ccc(F)cc1 (stereo not given)	none (no result: Statin myotox sup)
COc1ccc(N2C(=O)CSC23C(=O)Nc2ccccc23)cc1 (stereo not given)	Statin myotox sup 110
Cc1cc(S(=O)(=O)Nc2nc(CN3CCOCC3)nc3sc4c(c23)CCCC4)ccc1F	Statin myotox sup 121
CC(=O)NCCc1csc(-c2ccccc2)n1	none
C[C@@H]1CN([C@@H](C)CO)C(=O)Cc2cc(NC(=O)Nc3ccc(F)cc3)ccc2O[C@@H]1CN(C)Cc1ccc(Cl)c(Cl)c1	Statin myotox sup 108
Cc1cc(C)nc(Sc2nc(Cl)nc(N(c3ccccc3)c3ccccc3)n2)n1	Statin myotox sup 102
C[C@@H]1CN([C@H](C)CO)C(=O)Cc2cc(NS(=O)(=O)c3cn(C)cn3)ccc2O[C@H]1CN(C)C(=O)Nc1ccc(F)cc1	none (no result: Mot1-301 SUMO, Efflux pump inh)
Cc1cccc(S(=O)(=O)N2C[C@H]3[C@@H](c4ccccc42)[C@H](CO)N3Cc2ccccn2)c1	none (no result: Mot1-301 SUMO, Efflux pump inh)
C[C@H](NC(=O)C[C@@H]1C=C[C@H](NC(=O)CN2CCOCC2)[C@@H](CO)O1)c1ccccc1	Cneo AK release 91.4 (no result: Mot1-301 SUMO, Efflux pump inh)
C[C@H](CO)N1C[C@H](C)[C@@H](CN(C)C(=O)Nc2ccc(F)cc2)Oc2c(NS(=O)(=O)c3ccccc3)cccc2C1=O	Cneo AK release 102 (no result: Mot1-301 SUMO, Efflux pump inh)
Cc1ccc(S(=O)(=O)N2CC[C@@H]3[C@H]2c2cc(-c4ccccc4F)ccc2N[C@@H]3CO)cc1	Cneo AK release 104 (no result: Mot1-301 SUMO, Efflux pump inh)
CN(C)C(=S)NC(=O)C12CC3CC(C)(CC(C)(C3)C1)C2	none (no result: Cneo AK release, Statin myotox sup)
C[C@@H]1CN([C@H](C)CO)C(=O)Cc2cc(NC(=O)CCCCCC(=O)Nc3ccccc3N)ccc2O[C@@H]1CN(C)Cc1ccc(-c2ccccc2)cc1	none (no result: Mot1-301 SUMO, Efflux pump inh)
Cc1ccc(CC(=S)N2CCOCC2)cc1	Statin myotox sup 124.4
COc1cc(S(=O)(=O)N2CCCCCC2)ccc1Cl	Statin myotox sup 100
CNC(=S)NNC(=O)c1cccn(Cc2ccc(Cl)cc2Cl)c1=O	Mot1-301 SUMO 336 (no result: Cneo AK release, Statin myotox sup)
COc1cc(C(=O)Nc2cccc3ncccc23)cc(OC)c1OC	Statin myotox sup 92
O=C(Nc1ccc(S(=O)(=O)Nc2nccs2)cc1)c1cc(-c2ccccc2)nc2ccccc12	none (no result: Cneo AK release, Statin myotox sup)
